Assay outcomes (PubChem)
Most compounds without a hit are left out; they make up all but 2.5% or so of the library.
SENP1 FRET inh – human SENP1 catalytic domain inhibitors, primary screen, biochemical, FRET, uHTS; recombinant SENP1 catalytic domain, CyPet-SUMO1-YPet FRET cleavage; inhibition, % at 10 µM; hit rate 0.21% among 360,000; AID 624204, 2012;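 active = inhibition at least 30% at 10 µM, raw YFP signal under a set limit, fluorescence ratio 0.5 to 1.5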;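 also: 0% = enzyme with DMSO and 100% = no enzyme wells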
Target sequence (Q9P0U3 419-644 limits assumed): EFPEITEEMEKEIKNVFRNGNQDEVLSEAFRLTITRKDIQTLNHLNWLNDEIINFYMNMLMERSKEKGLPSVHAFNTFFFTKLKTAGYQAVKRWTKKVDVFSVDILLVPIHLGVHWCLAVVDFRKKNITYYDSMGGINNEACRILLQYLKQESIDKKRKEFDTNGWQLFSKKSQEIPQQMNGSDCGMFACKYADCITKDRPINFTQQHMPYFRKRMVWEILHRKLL
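System: Recombinant human SENP1 catalytic domain, His6-tagged | Incubation: Enzyme reaction for 50 min at room temperature, dark | Medium: Tris pH 8 with BME, BSA, NP40 and catalase | Also added: 25 nM SUMO1 FRET substrate | Compound: 10 µM single point, 0.5% DMSO | Measured by: FRET fluorescence in CFP and YFP emission channels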
ABHD5 PLIN5 PPI – ABHD5-PLIN5 interaction inhibitors, primary screen, cell lysate, split luciferase complementation, luminescence | Split G. princeps luciferase complementation, 4 h | hit rate 0.78% among 360,000 | Perilipin-5 (Homo sapiens) + 1-acylglycerol-3-phosphate O-acyltransferase ABHD5 (Homo … | inhibition, % at 4 µM;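 active = inhibition above the mean inhibition across every tested compound plus 3 SD, cut at about 22% in these data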;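 also: 0% = DMSO only wells and the 100% control is not disclosed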
Beta2AR agonist – beta2AR agonists driving receptor internalization, primary screen, cell-based, FAP fluorogen, flow cytometry. Beta-2 adrenergic receptor (Homo sapiens), P07550. AID 504454, 2011. Am2.2-beta2AR cells. response, % (concentration not given with the values). hit rate 0.43% among 340,000;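 active = response above a set limit, near 3 SD of response in nonfluorescent compounds, cut at about 42% in these data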
Target sequence (P07550 whole entry, looked up): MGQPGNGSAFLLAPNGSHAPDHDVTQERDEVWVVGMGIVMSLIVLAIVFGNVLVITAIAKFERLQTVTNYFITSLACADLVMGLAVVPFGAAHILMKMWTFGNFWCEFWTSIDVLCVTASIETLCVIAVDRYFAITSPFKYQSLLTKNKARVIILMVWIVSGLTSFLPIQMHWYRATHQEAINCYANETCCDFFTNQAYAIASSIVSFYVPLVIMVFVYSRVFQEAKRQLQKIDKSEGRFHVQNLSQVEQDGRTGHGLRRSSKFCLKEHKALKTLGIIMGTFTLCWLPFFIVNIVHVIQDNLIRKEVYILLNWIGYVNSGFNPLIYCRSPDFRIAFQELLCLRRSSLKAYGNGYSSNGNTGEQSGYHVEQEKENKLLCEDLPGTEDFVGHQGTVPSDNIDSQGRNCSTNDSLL
NadD block – inhibitors of S. aureus NadD, primary screen, biochemical, colorimetric, uHTS. Nicotinate-nucleotide adenylyltransferase NadD (Staphylococcus aureus N315). hit rate 0.78% among 360,000. inhibition, % at 20 µM. purified NadD enzyme, colorimetric absorbance read-out; in the data active = inhibition above about 26%
GRK2 inh – compounds blocking aptamer binding on GRK2 – biochemical, human GRK2, bead flow cytometry, HTS, primary screen | FAM-aptamer displacement from GRK2 | inhibition of aptamer binding, % at 10 µM | hit rate 0.59% among 330,000;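 active = inhibition of aptamer binding above 40%, roughly 3 SD of noise, on plates passing a quality check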;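 also: median bead fluorescence of bound FAM aptamer so fluorescent compounds give negative values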
GRK2 inh confirm – GRK2 aptamer-displacing inhibitors, retest, confirmation, biochemical, cherry pick 1, bead flow cytometry. AID 504451, 2011. hit rate 4% among 2,000. bead-bound GRK2, FAM-aptamer displacement. aptamer displacement, % at 10 µM. shares compounds with GRK2 inh;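 active = aptamer displacement above 40%, near three times the noise of non-fluorescent compounds, on plates passing quality checks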;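 also: negative values mostly reflect intrinsic compound fluorescence rather than true enhancement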
Aptamer quench 1 – fluorescent aptamer quenching in GRK2 counter-screen dose response. AID 504521. 110 tested, under 10 active. shares compounds with GRK2 inh. fluorescence change (kMESF span), kMESF (concentration not given with the values). Fluorescent RNA aptamer beads, flow cytometry; hits give high values;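 active = compounds whose bead fluorescence drops by more than 37 kMESF across the dose range, marking them as dye quenchers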
FAM quench CP1 – aptamer fluorescence quenching in GRK2 counter-screen. Carboxyfluorescein RNA aptamer on beads, flow cytometry quenching; hits give low values. 2,000 tested, under 10 active. shares compounds with GRK2 inh. AID 504580. fluorescence response (% of DMSO), % at 10 µM;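 active = compounds that quench the bead-bound fluorescent RNA probe, cutting fluorescence to under half of the solvent control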;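 also: counterscreen run without GRK2 so only probe quenching by compound is measured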
GRK2 confirm 2 – GRK2 aptamer-displacing inhibitors, hit retest, confirmation, biochemical, cherry pick 2, bead flow cytometry | shares compounds with GRK2 inh | bead-bound GRK2, FAM-aptamer displacement | inhibition of aptamer binding, % at 10 µM | 360 tested, under 10 active | AID 504782, 2011;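 active = inhibition of aptamer binding above 40%, about triple the noise seen with nonglowing compounds, on plates passing quality control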;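 also: negative values mostly come from compounds that fluoresce themselves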
FAM quench SP – aptamer fluorescence quenching in GRK2 counter-screen | shares compounds with GRK2 inh | carboxyfluorescein RNA aptamer beads, flow cytometry quenching; hits give low values | fluorescence response vs DMSO, % at 10 µM | 360 tested, under 10 active | AID 588494;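 active = response vs DMSO under 50%, meaning signal dropped by over half, treated as fluorescence quencher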;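 also: labelled aptamer on streptavidin beads without GRK2 as a quench counter-screen; 100% = bead fluorescence of DMSO wells and lower means quenching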
Active calls of the source: *; nt = no result given.

SMILES	SENP1 FRET inh	ABHD5 PLIN5 PPI	Beta2AR agonist	NadD block	GRK2 inh	GRK2 inh confirm	FAM quench CP1	others
O=C(c1ccc(Cl)c(S(=O)(=O)NCc2ccccc2)c1)N1CCN(c2ccccn2)CC1	2	3	0	-2	2	-2	103
CSC1=NC(=O)/C(=C/c2ccc(SC)cc2)S1	-8	5	8	-6	58*	2	103
COC(=O)[C@H]1C[C@@]2(O)CN(S(=O)(=O)c3ccc(C)cc3)C[C@@]2(OC(=O)NCC2CCCCC2)C[C@H]1C(=O)OC	1	-2	nt	-6	nt	nt	nt
Cc1ccc(C)c(N(CC(=O)NC2CCCC2)C(=O)c2cc3cc4cc(C)ccc4nc3s2)c1	4	-2	-2	28	0	nt	nt
O=C(NCC(c1cccs1)N1CCOCC1)c1cc(S(=O)(=O)N2CCOCC2)ccc1F (centres undefined)	-1	-7	3	-4	1	nt	nt
CSc1ccc(C2CC(=O)Nc3c2c(=O)n(C)c(=O)n3C)cc1 (centres undefined)	2	0	-3	-1	85*	1	98
Cc1cc(Cl)ccc1C(=O)C1CCCN(C(=O)c2cncs2)C1 (centres undefined)	1	4	-6	3	2	nt	nt
Nc1[nH]ncc1-c1ccc(Cl)cc1	1	-4	1	-2	99*	1	102
CCN(CC)C(=O)Cn1cc(S(=O)(=O)CC(=O)Nc2cc(OC)ccc2OC)c2ccccc21	1	-3	6	-6	71*	nt	nt	GRK2 confirm 2=-24;FAM quench SP=99
Cc1ccc(-c2nnn(CC(=O)Nc3ccc(S(=O)(=O)N4CCC(C)CC4)cc3)n2)cc1	0	7	0	11	0	nt	nt
CCC1Sc2ccc(S(=O)(=O)N3CCN(c4ccccc4)CC3)cc2NC1=O (centres undefined)	0	-6	-2	7	0	nt	nt
O=C(c1cccc(Cl)c1)N1CCC2CC1c1cc(N3CCOCC3)ccc12 (centres undefined)	-1	5	1	2	nt	nt	nt
CN(Cc1ccccc1)C(=O)CCS(=O)(=O)c1ccc2c(c1)NC(=O)CS2	3	-5	-1	-7	5	nt	nt	GRK2 confirm 2=5;FAM quench SP=100
O=C(NCCCN1CCCC1=O)Nc1ccc(Br)cc1Cl	1	3	3	-2	3	nt	nt
O=C(Nc1ccc(Cl)cn1)C1CCN(c2ncnc3c2nc2n3CCCCC2)CC1	2	0	-1	-6	55*	-4	107
O=S(=O)(Oc1ccc(C(=S)N2CCOCC2)cc1)c1ccc(Cl)cc1	0	-2	-3	-10	99*	3	91
CCc1c(-c2ccccc2)[n+](=O)c2c(n1[O-])CCC2	1	-5	-1	-8	6	nt	nt
O=C(CSc1nc2ccccc2c(=O)n1-c1ccccc1)N1CCC1	-1	4	-11	-4	2	nt	nt
CCn1c(COC(=O)CNC(=O)c2cc(OC)c(OC)c(OC)c2)nc2cc(S(=O)(=O)N(C)C)ccc21	-1	0	0	-2	0	nt	nt
CCCCN(C(=O)c1cccc(-n2cccc2)c1)c1c(N)n(Cc2ccccc2)c(=O)[nH]c1=O	-6	8	3	7	46*	10	97
O=C(O)c1ccc2c3c(cccc13)C(=O)N(c1ccccc1)C2=O	-6	8	1	-1	40	nt	nt
Cc1ccc(C(=O)OCc2c(C)noc2C)cc1NC(=O)c1ccco1	0	0	-4	0	1	-2	96
CC1Nc2nc(N(C)C)[nH]c(=O)c2NC1C (centres undefined)	-57	0	0	1	15	1	104
COc1ccc2nc(SCC(=O)Nc3ccc4c(c3)OCCO4)[nH]c2c1	0	-8	0	-1	75*	99*	127	Aptamer quench 1=-29
COc1ccc(NC(=O)c2cc(-c3cccnc3)nc3ccc(C)cc23)cc1OC	1	2	32	-6	nt	nt	nt
SMILES	SENP1 FRET inh	ABHD5 PLIN5 PPI	Beta2AR agonist	NadD block	GRK2 inh	GRK2 inh confirm	FAM quench CP1	others
CCn1cc(Cl)c(C(=O)NNC(=O)CCn2cc([N+](=O)[O-])cn2)n1	2	4	18	3	63*	nt	nt	GRK2 confirm 2=-34;FAM quench SP=101
O=C(NCc1ccc(F)cc1)N1CCN(C(=O)c2ccccc2)CC1	1	-11	2	-5	0	nt	nt
Cc1ccc(NC(=O)c2ccc3c(=O)n4c(nc3c2)CCC4)cc1S(=O)(=O)N(C)C	-6	-1	25	5	nt	nt	nt
O=C(O)CNC(=O)C1(NC(=O)OCc2ccccc2)CCCC1	3	-7	-1	0	nt	nt	nt
CCC1Sc2ccccc2N(CC(=O)NCCC(C)C)C1=O (centres undefined)	1	2	0	-1	34	-2	104
O=C1N[C@@H](Cc2ccccc2)[C@@H](c2ccco2)O1	-1	0	3	1	1	nt	nt
Nc1cc(C(=O)OCC(=O)N2CCN(C(=O)COC(=O)c3ccc(Cl)c(N)c3)CC2)ccc1Cl	3	-6	-2	10	nt	nt	nt
O/C(=C\Sc1nnc(Cc2ccccc2)o1)c1ccc(F)cc1	1	5	15	4	49*	nt	94
CCOC(=O)[C@H]1[C@H]2COc3ccc(Cl)cc3[C@@H]2N2C(=O)c3ccc(Cl)cc3NC(=O)[C@@]12C	-1	2	7	3	0	nt	nt
CCOC(=O)C(NC(C)=O)C(=O)Nc1ccc(C)cc1C (centres undefined)	0	8	17	1	50*	-1	102
